Assay results published in ChEMBL document CHEMBL1146380, “Synthesis, antimicrobial activity, and QSAR studies of furan-3-carboxamides” (2007).
Values after ≈ are worked out from the molar mass of the structure shown. Active and inactive are the calls of the source. The rule behind the calls is not given here.

Tests used:
[1] = tested on: Cryptococcus deneoformans; test: Antimicrobial activity against Cryptococcus neoformans var.neoformans serotype D ATCC 28952 by broth microdilution method; format: functional
Procedure, shortened: (§1)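 Organism grown on potato dextrose agar, with turbidity-standardized inoculum in RPMI 1640 broth (M27-A2). DMSO-dissolved compound was tested in twofold dilutions from 320 to 1.25 at 35 °C, incubated up to 72 h, in duplicate. MIC was the lowest concentration with no visible growth. Cidal concentration was read by subculturing 20 µL from clear wells on Sabouraud dextrose agar, incubated for the same period.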

[2] = tested on: Aspergillus terreus; test: Antimicrobial activity against Aspergillus terreus isolate by broth microdilution method; format: functional
[3] = tested on: Rhizopus arrhizus; test: Antimicrobial activity against Rhizopus oryzae isolate by broth microdilution method; format: functional
[4] = (§2) Antimicrobial activity against Salmonella setubal ATCC 19196 by broth microdilution method; format: functional, Salmonella enterica subsp. enterica serovar Setubal; details: Salmonella enterica
Procedure, shortened: (§3)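 Bacteria grown overnight on Mueller–Hinton agar. Colonies were suspended in saline to McFarland turbidity (about 10^8 cfu/mL), diluted 1:100 in saline, then 1:20 in Mueller–Hinton broth, giving 5 · 10^4 cfu/mL per well. DMSO-dissolved compound was tested in twofold dilutions from 320 to 1.25 at 35 °C for 24 h. MIC was the lowest concentration with no visible turbidity (M7-A4). Bactericidal concentration was read by subculturing clear wells on Mueller–Hinton agar.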

[5] = tested on: Salmonella enterica subsp. enterica serovar Setubal; test: as §2; format: functional; procedure, shortened: as §3
[6] = tested on: Aspergillus fumigatus; test: Antimicrobial activity against Aspergillus fumigatus isolate by broth microdilution method; format: functional
[7] = tested on: Scedosporium boydii; test: Antimicrobial activity against Pseudallescheria boydii isolate by broth microdilution method; format: functional
[8] = tested on: Candida albicans; test: Antimicrobial activity against Candida albicans ATCC 44373 by broth microdilution method; format: functional
Procedure, shortened: (§4)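 Yeasts grown on potato dextrose agar. Inoculum was standardized by McFarland turbidity as for bacteria, into RPMI 1640 broth (M27-A2). DMSO-dissolved compound was tested in twofold dilutions from 320 to 1.25 at 35 °C for 24 h, in duplicate. MIC was the lowest concentration completely inhibiting visible growth. Fungicidal concentration was read by subculturing 20 µL from clear wells on Sabouraud dextrose agar at 35 °C.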

[9] = tested on: Saccharomyces cerevisiae; test: Antimicrobial activity against Saccharomyces cerevisiae ATCC 2601 by broth microdilution method; format: functional; procedure, shortened: as §1
[10] = tested on: Candida dubliniensis; test: Antimicrobial activity against Candida dubliniensis CBS 7987 by broth microdilution method; format: functional; procedure, shortened: as §4
[11] = tested on: Sporothrix schenckii; test: Antimicrobial activity against Sporothrix schenckii ATCC 1146 by broth microdilution method; format: functional
[12] = tested on: Nakaseomyces glabratus; test: Antimicrobial activity against Candida glabrata […] by broth microdilution method; format: functional; procedure, shortened: as §4
[13] = tested on: Aspergillus flavus; test: Antimicrobial activity against Aspergillus flavus isolate by broth microdilution method; format: functional
[14] = tested on: Staphylococcus aureus; test: Antimicrobial activity against Staphylococcus aureus ATCC 25923 by broth microdilution method; format: functional; procedure, shortened: as §3
[15] = tested on: Fusarium solani; test: Antimicrobial activity against Fusarium solani isolate by broth microdilution method; format: functional
[16] = tested on: Escherichia coli; test: Antimicrobial activity against Escherichia coli ATCC 25922 by broth microdilution method; format: functional; procedure, shortened: as §3
[17] = tested on: Aspergillus niger; test: Antimicrobial activity against Aspergillus niger isolate by broth microdilution method; format: functional
[18] = tested on: Prototheca zopfii; test: Antimicrobial activity against Prototheca zopfii by broth microdilution method; format: functional; procedure, shortened: as §1
[19] = tested on: Pseudomonas aeruginosa; test: Antimicrobial activity against Pseudomonas aeruginosa ATCC 27853 by broth microdilution method; format: functional; procedure, shortened: as §3
[20] = tested on: Klebsiella pneumoniae; test: Antimicrobial activity against Klebsiella pneumoniae ATCC 1003 by broth microdilution method; format: functional; procedure, shortened: as §3

CN(C)C(=O)c1ccoc1
Activity [1]: inactive
MIC [1]: 320 µg/mL (≈ 2300 µM)
Activity [2]: inactive
MFC [3]: 320 µg/mL (≈ 2300 µM)
MIC [3]: 320 µg/mL (≈ 2300 µM)
MIC [4]: 320 µg/mL (≈ 2300 µM)
Activity [5]: inactive
Activity [6]: inactive
MFC [7]: 320 µg/mL (≈ 2300 µM)
MIC [7]: 160 µg/mL (≈ 1150 µM)
Activity [8]: inactive
MIC [9]: inactive
Activity [10]: inactive
MFC [11]: 320 µg/mL (≈ 2300 µM)
MIC [11]: 160 µg/mL (≈ 1150 µM)
Activity [12]: inactive
Activity [13]: inactive
Activity [14]: inactive
MIC [14]: 320 µg/mL (≈ 2300 µM)
Activity [15]: inactive
Activity [16]: inactive
Activity [17]: inactive
MIC [17]: 320 µg/mL (≈ 2300 µM)
Activity [18]: inactive
MIC [18]: 320 µg/mL (≈ 2300 µM)
Activity [19]: inactive
MIC [19]: 320 µg/mL (≈ 2300 µM)
Activity [20]: inactive
MIC [20]: 320 µg/mL (≈ 2300 µM)

O=C(NNc1ccccc1)c1ccoc1
MFC [1]: 160 µg/mL (≈ 791 µM)
MIC [1]: 160 µg/mL (≈ 791 µM)
MFC [2]: 40 µg/mL (≈ 198 µM)
MIC [2]: 40 µg/mL (≈ 198 µM)
MFC [3]: 320 µg/mL (≈ 1580 µM)
MIC [3]: 320 µg/mL (≈ 1580 µM)
MIC [4]: 320 µg/mL (≈ 1580 µM)
Activity [5]: inactive
MFC [6]: 20 µg/mL (≈ 98.9 µM)
MIC [6]: 20 µg/mL (≈ 98.9 µM)
MFC [7]: 320 µg/mL (≈ 1580 µM)
MIC [7]: 10 µg/mL (≈ 49.5 µM)
MFC [8]: 320 µg/mL (≈ 1580 µM)
MIC [8]: 320 µg/mL (≈ 1580 µM)
MFC [9]: 320 µg/mL (≈ 1580 µM)
MIC [9]: 320 µg/mL (≈ 1580 µM)
MFC [10]: 320 µg/mL (≈ 1580 µM)
MIC [10]: 320 µg/mL (≈ 1580 µM)
MFC [11]: 320 µg/mL (≈ 1580 µM)
MIC [11]: 10 µg/mL (≈ 49.5 µM)
Activity [12]: inactive
MIC [12]: 320 µg/mL (≈ 1580 µM)
MFC [13]: 20 µg/mL (≈ 98.9 µM)
MIC [13]: 10 µg/mL (≈ 49.5 µM)
Activity [14]: inactive
MIC [14]: 320 µg/mL (≈ 1580 µM)
MFC [15]: 2.5 µg/mL (≈ 12.4 µM)
MIC [15]: 2.5 µg/mL (≈ 12.4 µM)
Activity [16]: inactive
MIC [16]: 320 µg/mL (≈ 1580 µM)
MFC [17]: 40 µg/mL (≈ 198 µM)
MIC [17]: 20 µg/mL (≈ 98.9 µM)
MFC [18]: 320 µg/mL (≈ 1580 µM)
MIC [18]: 160 µg/mL (≈ 791 µM)
Activity [19]: inactive
MIC [19]: 320 µg/mL (≈ 1580 µM)
Activity [20]: inactive
MIC [20]: 320 µg/mL (≈ 1580 µM)

O=C(NNc1c(F)c(F)c(F)c(F)c1F)c1ccoc1
MFC [1]: 320 µg/mL (≈ 1100 µM)
MIC [1]: 320 µg/mL (≈ 1100 µM)
MFC [2]: 320 µg/mL (≈ 1100 µM)
MIC [2]: 320 µg/mL (≈ 1100 µM)
MFC [3]: 320 µg/mL (≈ 1100 µM)
MIC [3]: 320 µg/mL (≈ 1100 µM)
MIC [4]: 320 µg/mL (≈ 1100 µM)
Activity [5]: inactive
Activity [6]: inactive
Activity [7]: inactive
MFC [8]: 320 µg/mL (≈ 1100 µM)
MIC [8]: 320 µg/mL (≈ 1100 µM)
Activity [9]: inactive
MFC [10]: 320 µg/mL (≈ 1100 µM)
MIC [10]: 160 µg/mL (≈ 548 µM)
MFC [11]: 320 µg/mL (≈ 1100 µM)
MIC [11]: 320 µg/mL (≈ 1100 µM)
Activity [12]: inactive
MIC [12]: 320 µg/mL (≈ 1100 µM)
Activity [13]: inactive
Activity [14]: inactive
MIC [14]: 320 µg/mL (≈ 1100 µM)
MFC [15]: 80 µg/mL (≈ 274 µM)
MIC [15]: 80 µg/mL (≈ 274 µM)
Activity [16]: inactive
MIC [16]: 320 µg/mL (≈ 1100 µM)
MFC [17]: 320 µg/mL (≈ 1100 µM)
MIC [17]: 320 µg/mL (≈ 1100 µM)
MFC [18]: 320 µg/mL (≈ 1100 µM)
MIC [18]: 80 µg/mL (≈ 274 µM)
Activity [19]: inactive
MIC [19]: 320 µg/mL (≈ 1100 µM)
Activity [20]: inactive
MIC [20]: 320 µg/mL (≈ 1100 µM)

O=C(Nc1ccccc1O)c1ccoc1
MFC [1]: 20 µg/mL (≈ 98.4 µM)
MIC [1]: 5 µg/mL (≈ 24.6 µM)
Activity [2]: inactive
MIC [2]: 320 µg/mL (≈ 1570 µM)
MFC [3]: 320 µg/mL (≈ 1570 µM)
MIC [3]: 320 µg/mL (≈ 1570 µM)
MBC [4]: 320 µg/mL (≈ 1570 µM)
MIC [4]: 160 µg/mL (≈ 787 µM)
MFC [6]: 320 µg/mL (≈ 1570 µM)
MIC [6]: 160 µg/mL (≈ 787 µM)
MFC [7]: 160 µg/mL (≈ 787 µM)
MIC [7]: 160 µg/mL (≈ 787 µM)
MFC [8]: 320 µg/mL (≈ 1570 µM)
MIC [8]: 160 µg/mL (≈ 787 µM)
MFC [9]: 160 µg/mL (≈ 787 µM)
MIC [9]: 160 µg/mL (≈ 787 µM)
MFC [10]: 160 µg/mL (≈ 787 µM)
MIC [10]: 80 µg/mL (≈ 394 µM)
MFC [11]: 320 µg/mL (≈ 1570 µM)
MIC [11]: 320 µg/mL (≈ 1570 µM)
MFC [12]: 160 µg/mL (≈ 787 µM)
MIC [12]: 160 µg/mL (≈ 787 µM)
Activity [13]: inactive
MIC [13]: 320 µg/mL (≈ 1570 µM)
MIC [14]: 20 µg/mL (≈ 98.4 µM)
MBC ([14]; read-out: MFC): 320 µg/mL (≈ 1570 µM)
Activity [15]: inactive
MIC [15]: 320 µg/mL (≈ 1570 µM)
MBC [16]: 320 µg/mL (≈ 1570 µM)
MIC [16]: 160 µg/mL (≈ 787 µM)
MFC [17]: 320 µg/mL (≈ 1570 µM)
MIC [17]: 320 µg/mL (≈ 1570 µM)
MFC [18]: 80 µg/mL (≈ 394 µM)
MIC [18]: 40 µg/mL (≈ 197 µM)
MBC [19]: 160 µg/mL (≈ 787 µM)
MIC [19]: 10 µg/mL (≈ 49.2 µM)
MIC [20]: 20 µg/mL (≈ 98.4 µM)
MBC ([20]; read-out: MFC): 320 µg/mL (≈ 1570 µM)

OC(Cn1cncn1)(Cn1cncn1)c1ccc(F)cc1F [FLUCONAZOLE]
MIC [1]: 2 µg/mL (≈ 6.53 µM)
MIC [8]: 4 µg/mL (≈ 13.1 µM)
MIC [9]: 1 µg/mL (≈ 3.27 µM)
MIC [10]: 2 µg/mL (≈ 6.53 µM)
MIC [12]: 8 µg/mL (≈ 26.1 µM)
